This passage reports Emax, Activity and EC50 results from ChEMBL document CHEMBL3616420, “Nitrogenated honokiol derivatives allosterically modulate GABAA receptors and act as strong partial agonists” (Bioorg Med Chem, 2015).

Each structure is given as a SMILES string. Calls of active or inactive are those of the source. The calls are words filed in the database; no cut-off is given here.

Common to all, as to assay type: cell-based
The target of experiment [1] is T1, GABA-A receptor; alpha-1/beta-2/gamma-2 (Homo sapiens) (UniProt P14867+P47870+P18507). Nature of the experiment: Allosteric modulation of GABAAalpha1beta2gamma2s receptor (unknown origin) expressed in Xenopus laevis oocytes assessed as potentiation of GABA-induced chloride current by two-microelectrode voltage-clamp method relative to GABA. The method, boiled down: (§1)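 Stage V–VI Xenopus laevis oocytes, defolliculated with 2 mg/mL collagenase, were injected with subunit cRNAs (approx. 300–3000 pg/nL/subunit) and stored at +18 °C in modified ND96 (pH 7.4). Chloride currents were recorded by two-microelectrode voltage clamp at +21 °C, holding potential −70 mV. Washout was 1.5 min at low compound concentrations and 30 min at high ones. Curves were fitted to a Hill equation. Values are mean ± SE from at least 3 oocytes and 2 batches.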

Experiment [2] has as its target T1, GABA-A receptor; alpha-1/beta-2/gamma-2 (Homo sapiens). The experiment is described as follows: Partial agonist activity at GABAAalpha1beta2gamma2s receptor (unknown origin) expressed in Xenopus laevis oocytes assessed as induction of chloride current by two-microelectrode voltage-clamp method relative to GABA. Put shortly:
as §1

The target in experiment [3] is T2, GABA-A receptor; alpha-1/beta-2/gamma-2 (Homo sapiens, UniProt P14867+P18507+P47870).
T2 sequence (P14867 whole entry): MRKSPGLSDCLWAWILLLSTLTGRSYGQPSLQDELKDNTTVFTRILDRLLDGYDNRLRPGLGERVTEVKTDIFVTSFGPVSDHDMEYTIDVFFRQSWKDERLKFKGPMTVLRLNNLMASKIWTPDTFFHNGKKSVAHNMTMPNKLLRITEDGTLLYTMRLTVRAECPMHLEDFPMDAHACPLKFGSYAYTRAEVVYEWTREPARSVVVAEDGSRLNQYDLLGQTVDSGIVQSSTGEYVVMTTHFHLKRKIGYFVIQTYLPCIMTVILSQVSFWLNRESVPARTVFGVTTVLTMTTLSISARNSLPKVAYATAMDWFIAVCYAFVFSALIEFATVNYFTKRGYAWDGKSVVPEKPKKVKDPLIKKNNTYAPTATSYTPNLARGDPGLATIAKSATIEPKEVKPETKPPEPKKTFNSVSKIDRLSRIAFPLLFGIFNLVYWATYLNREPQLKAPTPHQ
T2 sequence (P47870 whole entry): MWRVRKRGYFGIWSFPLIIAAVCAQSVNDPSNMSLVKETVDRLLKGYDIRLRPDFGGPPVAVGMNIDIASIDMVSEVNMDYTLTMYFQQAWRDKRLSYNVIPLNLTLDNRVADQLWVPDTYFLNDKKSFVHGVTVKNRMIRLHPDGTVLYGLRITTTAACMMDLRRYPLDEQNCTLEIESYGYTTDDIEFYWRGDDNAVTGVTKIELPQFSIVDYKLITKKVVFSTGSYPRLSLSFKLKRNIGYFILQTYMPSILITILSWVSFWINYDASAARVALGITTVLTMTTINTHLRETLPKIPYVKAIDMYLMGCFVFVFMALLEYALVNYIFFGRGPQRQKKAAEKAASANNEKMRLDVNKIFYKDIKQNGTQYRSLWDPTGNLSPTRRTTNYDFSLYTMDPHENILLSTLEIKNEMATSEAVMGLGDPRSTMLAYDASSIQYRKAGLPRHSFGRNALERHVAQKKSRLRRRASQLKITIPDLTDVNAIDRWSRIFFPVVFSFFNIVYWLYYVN
T2 sequence (P18507 whole entry): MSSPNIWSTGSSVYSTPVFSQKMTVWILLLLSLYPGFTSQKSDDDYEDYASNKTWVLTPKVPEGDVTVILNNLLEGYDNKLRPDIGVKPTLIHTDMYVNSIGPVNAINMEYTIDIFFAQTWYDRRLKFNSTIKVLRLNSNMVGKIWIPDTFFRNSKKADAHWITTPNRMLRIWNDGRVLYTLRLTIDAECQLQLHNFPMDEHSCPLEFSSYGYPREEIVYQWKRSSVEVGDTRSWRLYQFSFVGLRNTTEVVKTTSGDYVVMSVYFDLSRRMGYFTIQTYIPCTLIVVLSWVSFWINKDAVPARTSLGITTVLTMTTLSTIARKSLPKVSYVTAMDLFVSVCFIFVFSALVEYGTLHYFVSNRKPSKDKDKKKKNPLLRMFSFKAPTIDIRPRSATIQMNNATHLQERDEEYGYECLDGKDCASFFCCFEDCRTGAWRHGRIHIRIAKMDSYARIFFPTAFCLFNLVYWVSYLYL
Nature of the experiment: Allosteric modulation of GABAAalpha1beta2gamma2s receptor (unknown origin) expressed in Xenopus laevis oocytes assessed as potentiation of GABA-induced chloride current by two-microelectrode voltage-clamp method. Put shortly: as §1

Experiment [4] concerns the target T2, GABA-A receptor; alpha-1/beta-2/gamma-2. Nature of the experiment: Partial agonist activity at GABAAalpha1beta2gamma2s receptor (unknown origin) expressed in Xenopus laevis oocytes assessed as induction of chloride current by two-microelectrode voltage-clamp method.
Experiment [5] deals with T1, GABA-A receptor; alpha-1/beta-2/gamma-2 (Homo sapiens). The experiment is described as follows: Allosteric modulation of GABAAalpha1beta2gamma2s receptor (unknown origin) expressed in Xenopus laevis oocytes assessed as potentiation of GABA-induced chloride current at 100 uM by two-microelectrode voltage-clamp method. The method, boiled down: (§2)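 Stage V–VI Xenopus oocytes were injected with 10–50 nL of DEPC-treated water carrying each GABAA subunit cRNA at about 300–3000 pg/nL/subunit. Oocytes were kept at +18 °C in modified ND96 (pH 7.4). Chloride currents were recorded by two-microelectrode voltage clamp at +21 °C, holding at −70 mV. Washout was lengthened at high drug concentrations. Values are mean SE from ≥3 oocytes and ≥2 batches.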

The target is the same in experiment [6]. Nature of the experiment: Partial agonist activity at GABAAalpha1beta2gamma2s receptor (unknown origin) expressed in Xenopus laevis oocytes assessed as potentiation of GABA-induced chloride current at 100 uM by two-microelectrode voltage-clamp method. The method, boiled down:
as §2

`CCCc1ccc(OCC)c(-c2cc(N)c(O)c(CCC)c2)c1`: in experiment [1], the Emax was found to be 118%. Besides, in experiment [2], the result was inactive. Moreover, the EC50 in experiment [3] amounted to 20.4 µM.

As for `C=CCc1ccc(OCC)c(-c2cc(N)c(O)c(CC=C)c2)c1`, the Emax in experiment [1] came to 91%. The result in experiment [2] was inactive. In experiment [3], the EC50 was found to be 21.5 µM.

`CCCc1cc(NC(C)=O)c(O)c(-c2ccc(OCC)c(CCC)c2)c1`: the Emax in experiment [1] was determined as 123%; in experiment [2], 32%. Besides, the EC50 amounted to 6.9 µM in experiment [4] and 1.8 µM in experiment [3]. The outcome in experiment [5] and in experiment [6] was Active.

As to `C=CCc1ccc(O)c(-c2ccc(O)c(CC=C)c2)c1` [HONOKIOL], in experiment [4], the EC50 is 76.2 µM. In addition, the Emax in experiment [2] stood at 78%.

Take `C=CCc1cc(NC(C)=O)c(O)c(-c2ccc(OC)c(CC=C)c2)c1`: the values for the Emax in experiment [1] and in experiment [2] were 142% and 63%, respectively. Also, the EC50 in experiment [4] is 68.1 µM; in experiment [3], 5.3 µM.

Regarding `CCCc1cc(N)c(O)c(-c2ccc(OCC)c(CCC)c2)c1`, the Emax in experiment [1] stood at 93.7%; in experiment [2], 29%. The EC50 in experiment [4] was 33.2 µM; in experiment [3], 14.4 µM. For the same molecule, the result in experiment [5] and in experiment [6] was Active.

Take `CCCc1ccc(OC)c(-c2cc(N)c(O)c(CCC)c2)c1`: the Emax in experiment [1] was 108%; in experiment [2] it was 52%. In addition, the results for the EC50 in experiment [4] and in experiment [3] were 62.2 µM and 15.8 µM, respectively. The result in experiment [5] and in experiment [6] was Active.

Regarding `CCCc1ccc(OC)c(-c2cc(CCC)c(O)c(NC(C)=O)c2)c1`, the Emax in experiment [1] turned out to be 42.5%. Further, the result in experiment [2] was inactive. In addition, the EC50 in experiment [3] turned out to be 24.6 µM.

In the case of `C=CCc1ccc(OC)c(-c2cc(N)c(O)c(CC=C)c2)c1`, the Emax is 72% in experiment [1] and 59% in experiment [2]. Moreover, the EC50 is 144 µM in experiment [4] and 47.6 µM in experiment [3]. For the same molecule, the outcome in experiment [5] and in experiment [6] was Active.

Usually Emax stands for the greatest response seen or fitted, relative to the assay's reference. One may read the EC50 as the concentration needed to bring the measured effect to its halfway point.
